Data on four compounds can be found in ChEMBL document CHEMBL1687802, “An RpoB mutation confers dual heteroresistance to daptomycin and vancomycin in Staphylococcus aureus” (2010).

Broadly, the MIC is the lowest concentration found to suppress growth. A lower MIC goes with greater potency.

Values after ≈ are worked out from the molar mass of the structure shown.

Assay [1] concerns Staphylococcus aureus. Nature of the assay: Antimicrobial activity against vancomycin-susceptible Staphylococcus aureus MI-P84 by Etest method.
The subject of assay [2] is Staphylococcus aureus. Nature of the assay: Antimicrobial activity against vancomycin-susceptible Staphylococcus aureus MU50-P35 by Etest method.
Assay [3] concerns Staphylococcus aureus. Nature of the assay: Antimicrobial activity against vancomycin-intermediate Staphylococcus aureus MU50 by Etest method. The format is functional.
For assay [4], the system named is Staphylococcus aureus. Put plainly: Antimicrobial activity against methicillin-resistant Staphylococcus aureus 10*3d1 harboring hypothetical protein SA1826 14A(-) and rpoB 621E mutant gene after 24 hrs by Etest method. The settings on record: 10*3d1, 24 h. It is filed as functional. In outline: (§1)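 Etest MICs (daptomycin, vancomycin, oxacillin, rifampin) on Mueller-Hinton agar, with the daptomycin medium supplemented with 50 mg/liter Ca2+. Plates were swabbed from a 0.5 McFarland suspension, strips were applied 10 min later, and plates were read after 24 h at 37°C. Strains were pKOR1 allelic-replacement mutants or revertants of N315ΔIP (mecI-inactivated, beta-lactamase plasmid cured) or 10*3d1, grown in BHI broth at 37°C.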

Assay [5] relates to Staphylococcus aureus. Nature of the assay: Antimicrobial activity against methicillin-resistant Staphylococcus aureus N315deltaIP harboring hypothetical protein SA1826 14E mutant gene after 24 hrs by Etest method. It is filed as functional. In outline: as §1
For assay [6], the system named is Staphylococcus aureus. Put plainly: Antimicrobial activity against methicillin-resistant Staphylococcus aureus N315deltaIP harboring hypothetical protein SA1826 14A mutant after 24 hrs by Etest method. It is filed as functional. A digest of the protocol: as §1
Assay [7] relates to Staphylococcus aureus. Put plainly: Antimicrobial activity against methicillin-resistant Staphylococcus aureus 10*3d1 harboring hypothetical protein SA1826 14A mutant gene after 24 hrs by Etest method. It is filed as functional. The settings on record: 10*3d1, 24 h. In outline: as §1
Assay [8] deals with Staphylococcus aureus. Nature of the assay: Antimicrobial activity against vancomycin-intermediate Staphylococcus aureus MU50-PR selected at 4 mg/L of vancomycin by Etest method. The format is functional.
The test system of assay [9] is Staphylococcus aureus. Put plainly: Antimicrobial activity against methicillin-resistant Staphylococcus aureus 10*3d1 harboring hypothetical protein SA1826 14E mutant gene after 24 hrs by Etest method. The format is functional. The following applies: 10*3d1, 24 h. A digest of the protocol: as §1
Assay [10] has as its system Staphylococcus aureus. Nature of the assay: Antimicrobial activity against vancomycin-intermediate Staphylococcus aureus MI-PR selected at 4 mg/L of vancomycin by Etest method. It is filed as functional.
In assay [11] the test system is Staphylococcus aureus. Nature of the assay: Antimicrobial activity against methicillin-resistant Staphylococcus aureus 10*3d1 harboring rpoB 621E mutation after 24 hrs by Etest method. The following applies: 10*3d1, 24 h.
The subject of assay [12] is Staphylococcus aureus. Nature of the assay: Antimicrobial activity against methicillin-resistant Staphylococcus aureus 10*3d1 harboring hypothetical protein SA1826 14A mutant and rpoB 621A mutant after 24 hrs by Etest method. It is filed as functional. The settings on record: 10*3d1, 24 h. A digest of the protocol:
as §1

Assay [13] concerns Staphylococcus aureus. Nature of the assay: Antimicrobial activity against vancomycin-intermediate Staphylococcus aureus MI by Etest method. The format is functional.
Assay [14] relates to Staphylococcus aureus. Nature of the assay: Antimicrobial activity against methicillin-resistant Staphylococcus aureus N315deltaIP harboring rpoB 621A mutant after 24 hrs by Etest method.
Assay [15] has as its system Staphylococcus aureus. Put plainly: Antimicrobial activity against methicillin-resistant Staphylococcus aureus N315deltaIP after 24 hrs by Etest method. It is filed as functional. A digest of the protocol: as §1
Assay [16] deals with Staphylococcus aureus. Nature of the assay: Antimicrobial activity against methicillin-resistant Staphylococcus aureus N315deltaIP harboring rpoB A621E mutant gene after 24 hrs by Etest method. It is filed as functional. In outline:
as §1

The subject of assay [17] is Staphylococcus aureus. Nature of the assay: Antimicrobial activity against vancomycin-intermediate Staphylococcus aureus MI-PR selected at 4 mg/L of compound by Etest method.
The subject of assay [18] is Staphylococcus aureus. Nature of the assay: Antimicrobial activity against vancomycin-intermediate Staphylococcus aureus MU50-P35 selected at 4 mg/L of compound by Etest method.
Assay [19] deals with Staphylococcus aureus. Put plainly: Antimicrobial activity against vancomycin-intermediate Staphylococcus aureus MI-P84 selected at 4 mg/L of compound by Etest method.
The test system of assay [20] is Staphylococcus aureus. Put plainly: Antimicrobial activity against vancomycin-intermediate Staphylococcus aureus MU50-PR selected at 4 mg/L of compound by Etest method.

As for `CCCCCCCCCC(=O)N[C@@H](Cc1c[nH]c2ccccc12)C(=O)N[C@H](CC(N)=O)C(=O)N[C@@H](CC(=O)O)C(=O)N[C@@H]1C(=O)NCC(=O)N[C@@H](CCCN)C(=O)N[C@@H](CC(=O)O)C(=O)N[C@H](C)C(=O)N[C@@H](CC(=O)O)C(=O)NCC(=O)N[C@H](CO)C(=O)N[C@@H]([C@H](C)CC(=O)O)C(=O)N[C@@H](CC(=O)c2ccccc2N)C(=O)O[C@@H]1C`, the MIC in assay [1] worked out at 0.5 µg/mL (≈ 0.309 µM); in assay [2], 0.5 µg/mL (≈ 0.309 µM); in assay [3], 2 µg/mL (≈ 1.23 µM); in assay [4], 1.5 µg/mL (≈ 0.926 µM); in assay [5] it was 0.25 µg/mL (≈ 0.154 µM); in [6], 0.25 µg/mL (≈ 0.154 µM). Also, the MIC in assay [7] stood at 1.5 µg/mL (≈ 0.926 µM); in assay [8], 2 µg/mL (≈ 1.23 µM); in [9], 1.5 µg/mL (≈ 0.926 µM); in assay [10] it was 2 µg/mL (≈ 1.23 µM); in assay [11], 2 µg/mL (≈ 1.23 µM); in assay [12], 0.25 µg/mL (≈ 0.154 µM). The MIC in assay [13] turned out to be 2 µg/mL (≈ 1.23 µM); in assay [14], 0.25 µg/mL (≈ 0.154 µM); in assay [15], 0.38 µg/mL (≈ 0.234 µM); in assay [16], 1.5 µg/mL (≈ 0.926 µM).

For the compound `CO[C@H]1/C=C/O[C@@]2(C)Oc3c(C)c(O)c4c(O)c(c(/C=N/N5CCN(C)CC5)c(O)c4c3C2=O)NC(=O)/C(C)=C\C=C\[C@H](C)[C@H](O)[C@@H](C)[C@@H](O)[C@@H](C)[C@H](OC(C)=O)[C@@H]1C` [RIFAMPIN], the MIC in [4], in [5], in assay [6], in [7], in [9] and in [11] was 0.006 µg/mL (≈ 0.00729 µM) in each case. The MIC in assay [12], in assay [14], in assay [15] and in assay [16] was 0.006 µg/mL (≈ 0.00729 µM) each time.

Take `CN[C@H](CC(C)C)C(=O)N[C@H]1C(=O)N[C@@H](CC(N)=O)C(=O)N[C@H]2C(=O)N[C@H]3C(=O)N[C@H](C(=O)N[C@H](C(=O)O)c4cc(O)cc(O)c4-c4cc3ccc4O)[C@H](O)c3ccc(c(Cl)c3)Oc3cc2cc(c3O[C@@H]2O[C@H](CO)[C@@H](O)[C@H](O)[C@H]2O[C@H]2C[C@](C)(N)[C@H](O)[C@H](C)O2)Oc2ccc(cc2Cl)[C@H]1O` [VANCOMYCIN]: the MIC is 6 µg/mL (≈ 4.14 µM) in [3]; 3 µg/mL (≈ 2.07 µM) in assay [4]; 0.5 µg/mL (≈ 0.345 µM) in assay [5]; 0.5 µg/mL (≈ 0.345 µM) in assay [6]; 3 µg/mL (≈ 2.07 µM) in [7]; 6 µg/mL (≈ 4.14 µM) in assay [17]. Besides, the MIC was determined as 3 µg/mL (≈ 2.07 µM) in assay [9]; 3 µg/mL (≈ 2.07 µM) in assay [11]; 0.75 µg/mL (≈ 0.518 µM) in [12]; 2 µg/mL (≈ 1.38 µM) in assay [18]; 1 µg/mL (≈ 0.69 µM) in assay [19]; 6 µg/mL (≈ 4.14 µM) in assay [20]. Also, the MIC in [13] came out at 7 µg/mL (≈ 4.83 µM); in assay [14], 0.25 µg/mL (≈ 0.173 µM); in [15], 0.5 µg/mL (≈ 0.345 µM); in assay [16], 3 µg/mL (≈ 2.07 µM).

As to `Cc1onc(-c2ccccc2)c1C(=O)N[C@@H]1C(=O)N2[C@@H]1SC(C)(C)[C@@H]2C(=O)O` [OXACILLIN], the MIC in [4], in assay [5], in assay [6], in assay [7], in assay [9] and in [11] was greater than 256 µg/mL each time. Besides, the MIC was greater than 256 µg/mL in [12], greater than 256 µg/mL in assay [14], 48 µg/mL (≈ 120 µM) in assay [15] and greater than 256 µg/mL in assay [16].
